# Source: PubChem BioAssay (several laboratories)
# STAT1 blocker – STAT1 signaling inhibition; 200,000 tested, 0.35% active; NIH 3T3 STAT1-luciferase reporter, IFN-gamma, luminescence; inhibition, % at 5.5 µM;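 active means inhibition above a set limit, the mean inhibition across all tested compounds plus 3 SD, cut at about 34% in these data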;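 further: 0% = IFN-gamma with DMSO and 100% = IFN-gamma with 300 µM nifuroxazide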
# NF-kB expr up – compounds increasing NF-kB expression in human neuronal cells | NF-kB reporter expression; hits give high values | fold change at 12.5 µM | 190,000 tested, 1.6% active | AID 1239; in the data active means fold change above about 3.3
# STAT3 inh – reduces IL-6 driven STAT3 reporter signal. 190,000 tested, 0.89% active. inhibition, % at 5.5 µM. U3A cells, IL-6 STAT3-luciferase reporter, luminescence; host cell line lacks STAT1;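 active means inhibition above the mean inhibition across all screened compounds plus 3 SD, cut at about 44% in these data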;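 further: 0% = DMSO only wells and 100% = 100 µM nifuroxazide control wells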
# STAT3 activator – STAT3 signaling activation. activation (% of control), % at 5.6 µM. 190,000 tested, 0.91% active. U3A cells, IL-6 STAT3-luciferase reporter, luminescence; 100% = signal with IL-6 EC80 alone. AID 871;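 active means activation above the screen-wide mean of compound activation plus 3 SD, cut at about 130% in these data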;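 further: 0% = background luminescence of wells with medium and substrate only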
#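 Test system: Human STAT1-deficient U3A cells with stable STAT3-luciferase reporter | Also added: Interleukin-6, 33 ng/mL | Timing: Compound pre-incubation 1 h before IL-6, then 6 h stimulation at 37 °C | Technique: Luciferase reporter luminescence | Read-out: Percent of IL-6-only median luminescence | Benchmarks: IL-6-only wells as 100% reference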
# APP 5'UTR act – APP 5'UTR luciferase reporter activation | 190,000 tested, 1% active | SH-SY5Y APP 5'UTR luciferase reporter, luminescence; zero percent = DMSO vehicle wells | AID 1276 | activation, % at 2 µM;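 active means activation above a set limit, based on mean plus 3 SD of controls, cut at about 140% in these data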
# STAT1 act – STAT1 signaling activation; NIH 3T3 STAT1-luciferase reporter, IFN-gamma, luminescence; 100% = IFN-gamma alone, no compound; 200,000 tested, 2.6% active; activation (% of control), % at 5.5 µM; AID 932;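 active means activation above the screen-wide mean activation plus 3 SD, cut at about 130% in these data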;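 further: raw ratio to IFN-gamma control signal so 100% means no change and 0% no light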
# Numbers without * were called inactive; . = no result given. In the library only some 4.9% were active in any assay of this set; here they are far more common.
SMILES,STAT1 blocker,NF-kB expr up,STAT3 inh,STAT3 activator,APP 5'UTR act,STAT1 act
COC(=O)c1ccc(CO/N=C/c2ccc(OC)cc2)o1,-23.4,4.61*,-8.5,108.4,10.6,120.6
Oc1ccccc1-c1csc(-c2ccccc2)n1,-38.0,1.18,-77.2,169.5*,115.5,131.1*
Cc1ccc(/C=C/c2nnc(-c3ccc(C)cc3)o2)cc1,-1.7,1.73,6.8,98.4,2.9,101.5
O=C(CCS(=O)(=O)c1ccc(Br)cc1)NC1CCCC1,-4.2,0.95,-0.7,100.7,.,98.9
COc1ccc(OC)c(-c2csc(NC(=O)c3ccc4c(c3)OCO4)n2)c1,-25.8,1.25,-4.4,103.3,8.2,124.3
Cc1cc(C)nc(NC(=O)c2cc3ccccc3o2)n1,-2.5,1.09,20.6,90.4,-9.0,102.3
CCOC(=O)COc1ccccc1C1Nc2ccccc2C(=O)N1c1cccc(Cl)c1 (configuration not stated),-9.2,2.12,2.7,101.8,60.4,108.5
O=C(Nc1cccnc1)c1cc(-c2ccccc2)on1,-5.5,1.17,0.9,100.5,17.3,106.4
CCOCCCNc1nc(C)nc2c1nnn2Cc1c(F)cccc1Cl,15.8,1.27,13.7,97.9,4.5,85.0
C=CCc1cccc2cc(C(=O)O)c(=O)oc12,1.7,1.28,-12.1,116.1,-13.4,98.4
CC1=NC(=O)C(N=Nc2ccccc2C)N1c1ccccc1 (configuration not stated),-6.4,.,-3.5,105.6,13.4,105.9
C/C(=N\NC(=O)c1c[nH]c2ccccc12)c1ccc2c(c1)OCO2,-39.0,0.84,6.4,100.3,10.1,134.6*
O=C(CSc1nc2ccccc2s1)N1c2ccccc2Sc2ccccc21,2.5,3.13,-18.6,120.2,2.3,97.8
O=C(Nc1ccc2c(c1)OCCO2)c1c(F)c(F)c(F)c(F)c1F,-2.5,1.03,-1.2,103.6,.,99.1
Cc1cc2c(C)nc(-c3ccccc3)nc2o1,-32.6,1.85,-20.4,117.7,29.5,130.0*
Cc1cc(Cl)nc(-c2ccccc2)n1,-7.8,1.1,13.1,90.8,5.6,105.3
COc1ccc(C(=O)Nc2cc(C)on2)cc1S(=O)(=O)N1CC(c2ccccc2)CC1=O (configuration not stated),-1.4,0.88,6.5,103.8,13.8,99.7
Fc1ccc(/C=C/c2nnc(-c3cccs3)o2)cc1,-32.4,4.17*,26.9,79.3,82.5,128.9*
CCOC(=O)c1nn(-c2ccc(C)cc2)cc1O,-8.5,4.08*,19.2,88.1,136.6*,107.9
CCc1ccc(NC2=NCC(c3ccccc3)S2)cc1 (configuration not stated),-32.1,3.22,-5.7,111.9,30.4,129.5*
Cc1cccc(OCCN2CSC(=S)N(C)C2)c1,2.8,1.66,4.9,98.8,12.2,97.4
CCC(=O)c1ccc(OCC(O)Cn2nnc3ccccc32)cc1 (configuration not stated),-5.8,1.39,-0.4,107.0,20.4,104.4
Cc1cc(C)n(-c2ccc(C(=O)OCC(=O)Nc3ccc(S(=O)(=O)N4CCCCC4)cc3)cc2)n1,-4.3,1.13,0.9,104.2,11.1,103.9
CCN1/C(=C/C=C/c2oc3ccc(-c4ccccc4)cc3[n+]2CC)Oc2ccc(-c3ccccc3)cc21,60.2*,0.29,54.1*,56.2,-74.1,44.1
CCOc1ccc(NC(=O)Cc2ccccc2)cc1,-38.4,2.23,-6.0,108.7,40.6,134.8*
SMILES,STAT1 blocker,NF-kB expr up,STAT3 inh,STAT3 activator,APP 5'UTR act,STAT1 act
Cc1nnc(SCC(=O)c2cc(C)n(C3CC3)c2C)s1,-39.5,2.65,4.9,98.9,65.0,135.5*
O=C(NCC1OCCCN1S(=O)(=O)c1cc(F)ccc1F)C(=O)NC1CCCCCC1 (configuration not stated),-41.0,1.05,-2.4,103.5,5.1,138.1*
CCOc1ccc(C(=O)Nc2cccc(C(=O)O)c2C)cc1Cl,50.9*,3.45*,74.6*,38.7,43.5,54.5
Clc1ccccc1-c1nc2ccccc2c2nc3ccccc3n12,4.2,1.31,8.6,95.0,16.0,96.2
CCN(CC)c1ccc(/C=C/C(=O)C2C(=O)C=C(C)OC2=O)cc1 (configuration not stated),-43.5,1.92,-16.3,123.5,164.1*,137.5*
CC(=O)c1cccc(NC(=O)COC(=O)C2=COCCO2)c1,-1.4,1.25,-0.9,104.1,-21.5,101.0
COC(=O)c1ccccc1NC(=O)c1ccc(-c2ccc(Br)cc2)o1,-41.1,0.75,4.3,96.5,-11.7,138.5*
Cc1cc(N)n2ncc(-c3cccc(Br)c3)c2n1,-46.1,2.1,-15.7,115.1,96.0,141.8*
O=C(COc1ccccc1)N1CCc2ccccc21,-37.8,2.35,0.2,98.0,77.5,133.6*
Cc1cccc(/C(N)=N/OC(=O)Cc2cccs2)c1,-34.9,2.69,6.9,99.6,41.1,131.9*
COC(=O)C1CSC(c2ccc(Cl)cc2)N1C(=O)c1ccccc1 (configuration not stated),7.2,1.21,10.2,100.2,-2.5,91.9
O=C(CCCc1ccccc1)Nc1cccc(C(=O)O)c1,71.2*,2.85,73.0*,40.0,13.5,32.9
Cc1cc(C(=O)Nc2cnc3ccccc3c2)ccc1[N+](=O)[O-],-39.9,2.23,29.4,80.4,203.5*,136.8*
Cc1ccc(N=Nc2c(C)[nH]n(C(N)=S)c2=O)cc1,-41.1,2.65,-30.2,126.3,47.8,136.6*
COc1ccc2c(c1)C1=NN(/C(C)=C/C(C)=O)C(c3cccc(F)c3)C1CC2 (configuration not stated),1.0,1.19,-21.4,117.9,-3.1,99.1
O=C(NC1=NCCS1)c1cc(-c2ccc(-c3ccccc3)cc2)nc2ccccc12,-38.5,1.28,-11.2,105.4,67.4,135.0*
CC(=S)c1c(C)cc2cc(C)ccn12,-6.9,1.08,22.3,83.7,15.4,106.1
CCCC(=O)Nc1nn(C)c2nc3c(C)cccc3cc12,9.2,0.98,2.2,101.8,2.3,91.6
N#C/C(C(=O)NCc1ccccc1)=C1/SC(Cc2ccc(Cl)cc2)C(=O)N1c1ccccc1 (configuration not stated),3.0,1.14,-0.5,103.7,8.6,97.2
O=C(Oc1ccc(-c2nccc(-c3ccccn3)n2)cc1)c1cccc(C(F)(F)F)c1,22.9,3.42*,16.1,89.5,33.3,79.0
NC(=O)CSc1nnc(-c2ccc3c(c2)OCO3)o1,-14.1,2.42,8.7,92.9,94.3,113.3
CCC(C)(C)c1ccc(Oc2ccc(N)cc2)cc1,69.6*,0.27,81.3*,35.2,-79.7,34.5
O=S(=O)(/C=C/c1ccccc1)N1CCN(c2nc(-c3ccccc3)nc3ccccc23)CC1,2.9,1.2,-12.2,109.5,5.7,97.4
CCC(Oc1ccccc1)C(=O)Nc1ccc(-c2nnc(-c3ccco3)o2)cc1 (configuration not stated),-36.3,0.68,6.2,95.8,79.8,133.4*
O=c1c2ccccc2nc2n1CCC2O (configuration not stated),-0.4,0.99,.,.,-14.9,99.3
COC(=O)C1CCN(CC(=O)Nc2ccc(OC)c(Cl)c2)CC1,-1.6,1.12,6.5,100.9,-1.6,101.2
Oc1c(Cl)cc(Cl)cc1CNc1ccc(Br)cn1,-2.3,1.42,2.4,97.9,4.2,104.5
